The source made the active and inactive calls. No cut-off for these calls is given here.
Assays:
A549 = assay: Antiproliferative activity against human A549 cells assessed as growth inhibition measured after 48 hrs by sulforhodamine B assay; assay type: functional; conditions: A549, 48 h
Summary of the method: (§1)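 NCI protocol with minor modifications. DMSO stocks at 40 mM. Cells exposed for 48 h to serial decimal dilutions, 0.001–100 µM. GI50 in µM from at least two independent experiments, with SD.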

SW1573 [1] = assay: (§2) Resistance factor, ratio of GI50 for antiproliferative activity against human SW1573 cells over-expressing P-gp incubated for 48 hrs in presence of P-gp and CYP3A4/5 inhibitor verapamil by sulforhodamine assay to GI50 for antiproliferative activity against human SW1573 cells incubated for 48 hrs in presence of P-gp and CYP3A4/5 inhibitor verapamil by sulforhodamine B assay; assay type: functional
Summary of the method: (§3)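 Resistance factor: GI50 in SW1573/PGP divided by GI50 in wild-type SW1573. Both came from 48 h exposure, with or without 10 µM verapamil. GI50 values are from at least two independent experiments.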

SW1573 [2] = assay: Antiproliferative activity against human SW1573 cells over-expressing P-gp incubated for 48 hrs in absence of P-gp and CYP3A4/5 inhibitor verapamil by sulforhodamine B assay; assay type: functional; conditions: SW1573, 48 h
Summary of the method: (§4)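 Wild-type and P-gp-overexpressing SW1573 cells were grown in RPMI 1640 with 1 mM glutamine, 5% FBS and antibiotics at 37 °C. Cells were exposed for 48 h to serial decimal dilutions, 0.001–100 µM, with or without 10 µM verapamil. GI50 values come from at least two independent experiments, with SD.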

SW1573 [3] = assay: Antiproliferative activity against human SW1573 cells incubated for 48 hrs in presence of P-gp and CYP3A4/5 inhibitor verapamil by sulforhodamine B assay; assay type: functional; conditions: SW1573, 48 h; summary of the method: as §4
SW1573 [4] = assay: as §2, with “hrs in absence of P-gp” for “hrs in presence of P-gp”, “by sulforhodamine B assay to” for “by sulforhodamine assay to”; assay type: functional; summary of the method: as §3
HBL-100 = assay: Antiproliferative activity against human HBL100 cells assessed as growth inhibition measured after 48 hrs by sulforhodamine B assay; assay type: functional; conditions: HBL-100, 48 h; summary of the method: as §1
[5] = (§5) Cytotoxicity against human hTERT-BJ cells assessed as growth inhibition measured after 48 hrs by sulforhodamine B assay; assay type: cell-based; conditions: hTERT-BJ cells
Summary of the method: as §1, with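 “modifications. Human tumour lines or fibroblasts in RPMI 1640 with 1 mM glutamine, 5% FBS and antibiotics, 37 °C, 5% CO2, low passage.” for “modifications.”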

HeLa [6] = assay: Anticancer activity against human HeLa cells assessed as increase in ROS production at 10 uM measured after 48 hrs by ROS-GloTM H2O2 assay; assay type: functional, cell-based
Summary of the method: (§6)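 HeLa cells in RPMI 1640 with 1 mM glutamine, 5% FBS and antibiotics, 37 °C, 5% CO2. Exposed to compound at 1 or 10 µM for 48 h. ROS (H2O2) read with a non-lytic, HRP-free luminescent kit per the manufacturer.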

SW1573 [7] = assay: Antiproliferative activity against human SW1573 cells over-expressing P-gp incubated for 48 hrs in presence of P-gp and CYP3A4/5 inhibitor verapamil by sulforhodamine B assay; assay type: functional; conditions: SW1573, 48 h; summary of the method: as §4
HeLa [8] = assay: Antiproliferative activity against human HeLa cells assessed as growth inhibition measured after 48 hrs by sulforhodamine B assay; assay type: functional; summary of the method: as §1
T47D [9] = assay: Antiproliferative activity against human T47D cells assessed as growth inhibition measured after 48 hrs by sulforhodamine B assay; assay type: functional; summary of the method: as §1
SW1573 [10] = assay: Antiproliferative activity against human SW1573 cells incubated for 48 hrs in absence of P-gp and CYP3A4/5 inhibitor verapamil by sulforhodamine B assay; assay type: functional; conditions: SW1573, 48 h; summary of the method: as §4
WiDr [11] = assay: Antiproliferative activity against human WiDr cells assessed as growth inhibition measured after 48 hrs by sulforhodamine B assay; assay type: functional; summary of the method: as §1
T47D [12] = assay: Potency index, ratio of GI50 for CDDP to test compound GI50 for antiproliferative activity against human T47D cells; assay type: functional
[13] = molecular target: T1, Histone deacetylase 8 (Homo sapiens) (UniProt Q9BY41); assay: Potency index, ratio of inhibition activity of trichostatin to inhibition activity of compound HDAC8 (unknown origin)
T1 sequence (whole entry): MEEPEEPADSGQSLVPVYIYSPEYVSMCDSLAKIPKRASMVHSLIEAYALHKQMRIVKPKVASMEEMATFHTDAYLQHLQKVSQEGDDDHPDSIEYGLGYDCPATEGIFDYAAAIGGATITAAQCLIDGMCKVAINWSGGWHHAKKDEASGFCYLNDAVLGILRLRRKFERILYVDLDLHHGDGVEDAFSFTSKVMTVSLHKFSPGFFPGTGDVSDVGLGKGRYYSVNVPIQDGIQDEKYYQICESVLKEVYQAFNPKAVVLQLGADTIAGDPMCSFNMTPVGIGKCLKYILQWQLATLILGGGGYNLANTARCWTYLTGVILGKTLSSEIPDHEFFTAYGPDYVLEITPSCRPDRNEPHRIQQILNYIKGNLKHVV

WiDr [14] = assay: Potency index, ratio of GI50 for CDDP to test compound GI50 for antiproliferative activity against human WiDr cells; assay type: functional
HeLa [15] = assay: Anticancer activity against human HeLa cells assessed as increase in ROS production at 1 uM measured after 48 hrs by ROS-GloTM H2O2 assay; assay type: functional, cell-based; summary of the method: as §6
hTERT-BJ = assay: as §5; assay type: cell-based; conditions: htert-bj, 48 h
Summary of the method: as §1, with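 “modifications. Human tumour lines or fibroblasts in RPMI 1640 with 1 mM glutamine, 5% FBS and antibiotics, 37 °C, 5% CO2, low passage.” for “modifications.”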

[16] = Selectivity index, ratio of GI50 for Cytotoxicity against human hTERT-BJ cells to ratio of GI50 for antiproliferative activity against human T47D cells; assay type: toxicity, cell-based; conditions: hTERT-BJ cells versus T47D cells, read-out: RatioGI50
[17] = Selectivity index, ratio of GI50 for Cytotoxicity against human hTERT-BJ cells to ratio of GI50 for antiproliferative activity against human A549 cells; assay type: toxicity, cell-based; conditions: hTERT-BJ cells versus A549 cells, read-out: RatioGI50
[18] = Selectivity index, ratio of GI50 for Cytotoxicity against human hTERT-BJ cells to ratio of GI50 for antiproliferative activity against human HeLa cells; assay type: toxicity, cell-based; conditions: hTERT-BJ cells versus HeLa cells, read-out: RatioGI50
[19] = Selectivity index, ratio of GI50 for Cytotoxicity against human hTERT-BJ cells to ratio of GI50 for antiproliferative activity against human WiDr cells; assay type: toxicity, cell-based; conditions: hTERT-BJ cells versus WiDr cells, read-out: RatioGI50
[20] = Selectivity index, ratio of GI50 for Cytotoxicity against human hTERT-BJ cells to ratio of GI50 for antiproliferative activity against human HBL100 cells

SMILES	GI50 (A549)	RatioGI50 (SW1573 [1])	GI50 (SW1573 [2])	GI50 (SW1573 [3])	RatioGI50 (SW1573 [4])	GI50 (HBL-100)	GI50 at 48 h [5]	Activity (HeLa [6])	GI50 (SW1573 [7])	GI50 (HeLa [8])	GI50 (T47D [9])	GI50 (SW1573 [10])	GI50 (WiDr [11])	further results
Cc1cc(=O)oc2cc(NC(=[Se])Nc3ccc(C(F)(F)F)cc3)ccc12	8.6 µM	0.9	24 µM	26 µM	1.2	13 µM	32 µM	Active	22 µM	21 µM	8.7 µM	20 µM	6 µM	
Cc1cc(=O)oc2cc(NC(=[Se])Nc3ccc4c(C)cc(=O)oc4c3)ccc12	3.2 µM	2.3	55 µM	9 µM	12	3.5 µM	4.9 µM		21 µM	2.9 µM	3.6 µM	4.5 µM	4.5 µM	RatioGI50 (T47D [12]): <=6; Ratio [13]: 1.65; RatioGI50 (WiDr [14]): <=6; Activity (HeLa [15]): Active
CCCCOC(=[Se])Nc1ccc2c(C)cc(=O)oc2c1														GI50 (hTERT-BJ): Nd(Insoluble)
Cc1cc(=O)oc2cc(NC(=[Se])Nc3ccccc3)ccc12	28 µM	0.8	21 µM	25 µM	0.9	28 µM	> 100 µM	Active	21 µM	24 µM	24 µM	23 µM	34 µM	
Cc1cc(=O)oc2cc(N=C=[Se])ccc12	3.6 µM	0.9	29 µM	29 µM	1.1	5 µM	50 µM	Active	24 µM	12 µM	3.6 µM	27 µM	4.8 µM	selectivity ratio [16]: ≤ 14; selectivity ratio [17]: ≤ 14; selectivity ratio [18]: ≤ 14; selectivity ratio [19]: ≤ 14; RatioGI50 [20]: <=14
CCCCNC(=[Se])Nc1ccc2c(C)cc(=O)oc2c1	3 µM	0.7	2.3 µM	2.7 µM	0.8	2.3 µM	3.1 µM		2 µM	5.2 µM	2.9 µM	3 µM	3.8 µM	RatioGI50 (T47D [12]): <=6; RatioGI50 (WiDr [14]): <=6; Activity (HeLa [15]): Active
CC(=O)O[C@H]1C(=O)[C@@]2(C)[C@H]([C@H](OC(=O)c3ccccc3)[C@]3(O)C[C@H](OC(=O)[C@H](O)[C@@H](NC(=O)c4ccccc4)c4ccccc4)C(C)=C1C3(C)C)[C@]1(OC(C)=O)CO[C@@H]1C[C@@H]2O [PACLITAXEL]		3	0.196 µM	0.0016 µM					0.0042 µM			0.0015 µM		
COc1ccc(NC(=[Se])Nc2ccc3c(C)cc(=O)oc3c2)cc1	28 µM	2.5	24 µM	10 µM	1.7	38 µM	> 100 µM	Active	25 µM	35 µM	33 µM	14 µM	23 µM	
Cc1cc(=O)oc2cc(NC(=[Se])Nc3ccc(Br)cc3)ccc12	2.7 µM	1	9.6 µM	16 µM	0.9	2.2 µM	4.4 µM		16 µM	2.2 µM	2.8 µM	11 µM	3.5 µM	RatioGI50 (T47D [12]): <=6; RatioGI50 (WiDr [14]): <=6; Activity (HeLa [15]): Active
COC(=[Se])Nc1ccc2c(C)cc(=O)oc2c1	> 100 µM					> 100 µM				78 µM	> 100 µM		> 100 µM	
CCOC(=[Se])Nc1ccc2c(C)cc(=O)oc2c1	> 100 µM					> 100 µM				> 100 µM	> 100 µM		> 100 µM	
CC[C@]1(O)C[C@@H]2CN(CCc3c([nH]c4ccccc34)[C@@](C(=O)OC)(c3cc4c(cc3OC)N(C)[C@H]3[C@@](O)(C(=O)OC)[C@H](OC(C)=O)[C@]5(CC)C=CCN6CC[C@]43[C@@H]65)C2)C1 [VINBLASTINE]		1	2.05 µM	0.0008 µM					0.001 µM			0.0009 µM		
CCCOC(=[Se])Nc1ccc2c(C)cc(=O)oc2c1	37 µM	3	32 µM	12 µM	2	34 µM	33 µM	Active	35 µM	23 µM	41 µM	16 µM	42 µM	

— ChEMBL document CHEMBL4351017, “Selenocoumarins as new multitarget antiproliferative agents: Synthesis, biological evaluation and in silico calculations” (Eur J Med Chem, 2019)
